Measured values reported in ChEMBL document CHEMBL1123853, “A novel class of cardiotonics. Synthesis and pharmacological properties of [4-(substituted-amino)phenyl]pyridazinones and related derivatives” (1987).

Columns and labels:
Canis familiaris [1] = species: Canis familiaris; test: Positive inotropic in the isolated papillary muscle of the dog.; assay type: functional, Canis lupus familiaris
How it was run: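 Right ventricular anterior papillary muscle with septum, from mongrel dogs (7–12 kg, pentobarbital 30 mg/kg iv). It was perfused at about 100 mmHg via the septal artery with blood from a heparinized donor dog and paced at 120/min (1 ms pulses, about 1.5× threshold). Isometric tension was recorded. Saline solutions were injected intra-arterially, with amrinone as reference. ED15 (15% rise in developed tension) was taken from log dose-response curves. Results are mean ± SEM (n = 7) or mean ± range (n = 2).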

Canis familiaris [2] = test: Inotropic activity determined by evaluating the % change in Heart Rate (HR) at a dose of 100 ug/kg administered intravenously […]; assay type: functional, Canis lupus familiaris
How it was run: (§1)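 Mongrel dogs of either sex, 7–15 kg, anesthetized with sodium pentobarbital (30 mg/kg iv), open-chest, intubated and ventilated on room air. Compounds given intravenously. A femoral artery catheter with pressure transducer recorded SBP and DBP. dP/dtmax, right ventricular contractile force, cardiac output and heart rate were also recorded, as % change at each iv dose.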

Canis familiaris [3] = test: Inotropic activity determined by evaluating the % change in Diastolic Blood Pressure (DBP) at a dose of 100 ug/kg administered intravenously […]; assay type: functional, Canis lupus familiaris; how it was run: as §1
Canis familiaris [4] = test: Inotropic activity determined by evaluating the maximum rate of rise in left ventricular pressure at a dose of 100 ug/kg administered intravenously […]; assay type: functional, Canis lupus familiaris, Muscle tissue; how it was run: as §1
Canis familiaris [5] = test: Inotropic activity determined by evaluating the % change in Diastolic Blood Pressure (DBP) at a dose of 30 ug/kg administered intravenously […]; assay type: functional, Canis lupus familiaris; how it was run: as §1
Canis familiaris [6] = test: Inotropic activity determined by evaluating the % change in Systolic Blood Pressure (SBP) at a dose of 30 ug/kg administered intravenously […]; assay type: functional, Canis lupus familiaris, Muscle tissue; how it was run: as §1
Canis familiaris [7] = test: Inotropic activity determined by evaluating the % change in Systolic Blood Pressure (SBP) at a dose of 100 ug/kg administered intravenously […]; assay type: functional, Canis lupus familiaris, Muscle tissue; how it was run: as §1
Canis familiaris [8] = test: Inotropic activity determined by evaluating the % change in Heart Rate (HR) at a dose of 30 ug/kg administered intravenously […]; assay type: functional, Canis lupus familiaris; how it was run: as §1
Canis familiaris [9] = test: Inotropic activity determined by evaluating the maximum rate of rise in left ventricular pressure at a dose of 30 ug/kg administered intravenously […]; assay type: functional, Canis lupus familiaris, Muscle tissue; how it was run: as §1
Canis familiaris [10] = test: Inotropic activity determined by evaluating the % change in Cardiac out put (CO)at a dose of 100 ug/kg administered intravenously […]; assay type: functional, Canis lupus familiaris; how it was run: as §1
Canis familiaris [11] = species: Canis familiaris; test: Positive inotropic activity determined in the […](that produced 30% increase in dose- response curves [dP/dt(max)]); assay type: functional; settings: Canis lupus familiaris
How it was run: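 In the anesthetized open-chest dog (mongrel, 7–15 kg, pentobarbital 30 mg/kg iv, ventilated on room air), compounds were given intravenously and LV dP/dtmax was recorded. The dose giving a 30% rise in dP/dtmax was read from the dose-response curves. Results are mean ± SEM (n = 3) or mean ± range (n = 2).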

Canis familiaris [12] = test: Inotropic activity determined by evaluating the % change in Cardiac out put (CO)at a dose of 30 ug/kg administered intravenously […]; assay type: functional, Canis lupus familiaris; how it was run: as §1
Canis familiaris [13] = test: Inotropic activity determined by evaluating the % change in contractile force (CF) of right ventricle at a dose of 100 ug/kg administered intravenously […]; assay type: functional, Canis lupus familiaris, Heart right ventricle; how it was run: as §1
Canis familiaris [14] = test: Inotropic activity determined by evaluating the % change in contractile force (CF) of right ventricle at a dose of 30 ug/kg administered intravenously […]; assay type: functional, Canis lupus familiaris, Heart right ventricle; how it was run: as §1
Canis familiaris [15] = test: Inotropic activity determined by evaluating the maximum rate of rise in left ventricular pressure at a dose of 1000 ug/kg administered intravenously […]; assay type: functional, Canis lupus familiaris, Muscle tissue; how it was run: as §1
Canis familiaris [16] = test: Inotropic activity determined by evaluating the % change in Heart Rate (HR) at a dose of 300 ug/kg administered intravenously […]; assay type: functional, Canis lupus familiaris, Muscle tissue; how it was run: as §1
Canis familiaris [17] = test: Inotropic activity determined by evaluating the % change in contractile force (CF) of right ventricle at a dose of 300 ug/kg administered intravenously […]; assay type: functional, Canis lupus familiaris, Heart right ventricle; how it was run: as §1
Canis familiaris [18] = test: Inotropic activity determined by evaluating the % change in Systolic Blood Pressure (SBP) at a dose of 300 ug/kg administered intravenously […]; assay type: functional, Canis lupus familiaris, Muscle tissue; how it was run: as §1
Canis familiaris [19] = test: Inotropic activity determined by evaluating the % change in Diastolic Blood Pressure (DBP) at a dose of 1000 ug/kg administered intravenously […]; assay type: functional, Canis lupus familiaris; how it was run: as §1
Canis familiaris [20] = test: Inotropic activity determined by evaluating the % change in contractile force (CF) of right ventricle at a dose of 1000 ug/kg administered intravenously […]; assay type: functional, Canis lupus familiaris, Heart right ventricle; how it was run: as §1
Canis familiaris [21] = test: Inotropic activity determined by evaluating the % change in Diastolic Blood Pressure (DBP) at a dose of 300 ug/kg administered intravenously […]; assay type: functional, Canis lupus familiaris; how it was run: as §1
Canis familiaris [22] = test: Inotropic activity determined by evaluating the % change in Heart Rate (HR) at a dose of 1000 ug/kg administered intravenously […]; assay type: functional, Canis lupus familiaris; how it was run: as §1
Canis familiaris [23] = test: Inotropic activity determined by evaluating the % change in Cardiac out put (CO)at a dose of 1000 ug/kg administered intravenously […]; assay type: functional, Canis lupus familiaris; how it was run: as §1
Canis familiaris [24] = test: Inotropic activity determined by evaluating the maximum rate of rise in left ventricular pressure at a dose of 300 ug/kg administered intravenously […]; assay type: functional, Canis lupus familiaris, Muscle tissue; how it was run: as §1
Canis familiaris [25] = test: Inotropic activity determined by evaluating the % change in Cardiac out put (CO)at a dose of 300 ug/kg administered intravenously […]; assay type: functional, Canis lupus familiaris; how it was run: as §1
Canis familiaris [26] = test: Inotropic activity determined by evaluating the % change in Systolic Blood Pressure (SBP) at a dose of 1000 ug/kg administered intravenously […]; assay type: functional, Canis lupus familiaris, Muscle tissue; how it was run: as §1
Canis familiaris [27] = test: Inotropic activity determined by evaluating the % change in Cardiac out put (CO)at a dose of 10 ug/kg administered intravenously […]; assay type: functional, Canis lupus familiaris; how it was run: as §1
Canis familiaris [28] = test: Inotropic activity determined by evaluating the maximum rate of rise in left ventricular pressure at a dose of 10 ug/kg administered intravenously […]; assay type: functional, Canis lupus familiaris, Muscle tissue; how it was run: as §1
Canis familiaris [29] = test: Inotropic activity determined by evaluating the % change in Diastolic Blood Pressure (DBP) at a dose of 10 ug/kg administered intravenously […]; assay type: functional, Canis lupus familiaris; how it was run: as §1
Canis familiaris [30] = test: Inotropic activity determined by evaluating the % change in Heart Rate (HR) at a dose of 10 ug/kg administered intravenously […]; assay type: functional, Canis lupus familiaris; how it was run: as §1
Canis familiaris [31] = test: Inotropic activity determined by evaluating the % change in contractile force (CF) of right ventricle at a dose of 10 ug/kg administered intravenously […]; assay type: functional, Canis lupus familiaris, Heart right ventricle; how it was run: as §1
Canis familiaris [32] = test: Inotropic activity determined by evaluating the % change in Systolic Blood Pressure (SBP) at a dose of 10 ug/kg administered intravenously […]; assay type: functional, Canis lupus familiaris; how it was run: as §1

Structure (SMILES): CC(Nc1ccc(C2=NNC(=O)CC2)cc1)c1ccncc1 (configuration not stated)
- ED15 (Canis familiaris [1]): 33 µg

Structure (SMILES): CN(C)c1ccc(CNc2ccc(C3=NNC(=O)CC3)cc2)cc1
- ED15 (Canis familiaris [1]): >300 µg

Structure (SMILES): O=C1CCC(c2ccc(NCc3ccncc3)cc2)=NN1
- ED15 (Canis familiaris [1]): >300 µg

Structure (SMILES): O=C1CCC(c2ccc(NCc3cccnc3)cc2)=NN1
- ED15 (Canis familiaris [1]): 86 µg

Structure (SMILES): O=C1CCC(c2ccc(NCc3ccnc4ccccc34)cc2)=NN1
- ED15 (Canis familiaris [1]): >300 µg

Structure (SMILES): CC1CC(c2ccc(Nc3ccncc3)cc2)=NNC1=O.Cl (configuration not stated)
- Change of HR (Canis familiaris [2]): 17.3%
- Change of DBP (Canis familiaris [3]): -26.1%
- dP/dt (Canis familiaris [4]): 43.8%
- Change of DBP (Canis familiaris [5]): -9.8%
- Change of SBP (Canis familiaris [6]): -5.9%
- Change of SBP (Canis familiaris [7]): -14.6%
- Change of HR (Canis familiaris [8]): 4.6%
- dP/dt (Canis familiaris [9]): 24.2%
- Change of CO (Canis familiaris [10]): 23.3%
- ED30 (Canis familiaris [11]): 0.072 mg/kg
- Change of CO (Canis familiaris [12]): 10.3%
- Change of CF (Canis familiaris [13]): 52.9%
- Change of CF (Canis familiaris [14]): 22.5%
- ED15 (Canis familiaris [1]): 4.7 µg

Structure (SMILES): CCc1cc(O)nnc1-c1ccc(Nc2ccncc2)cc1.Cl
- dP/dt (Canis familiaris [15]): -0.9%
- Change of HR (Canis familiaris [16]): -0.1%
- Change of CF (Canis familiaris [17]): 2.8%
- Change of SBP (Canis familiaris [18]): 0.4%
- Change of DBP (Canis familiaris [19]): -9.3%
- Change of CF (Canis familiaris [20]): 4.2%
- Change of DBP (Canis familiaris [21]): -0.9%
- Change of HR (Canis familiaris [22]): -2.9%
- Change of CO (Canis familiaris [23]): 8.6%
- ED30 (Canis familiaris [11]): > 1 mg/kg
- dP/dt (Canis familiaris [24]): 1%
- ED15 (Canis familiaris [1]): >300 µg
- Change of CO (Canis familiaris [25]): 3.9%
- Change of SBP (Canis familiaris [26]): -5%

Structure (SMILES): CC1CC(=O)NN=C1c1ccc(Nc2ccccn2)cc1.Cl (configuration not stated)
- Change of CO (Canis familiaris [27]): 12.7%
- dP/dt (Canis familiaris [28]): 19.3%
- Change of DBP (Canis familiaris [5]): -31%
- Change of DBP (Canis familiaris [29]): -22.4%
- Change of SBP (Canis familiaris [6]): -17.6%
- Change of HR (Canis familiaris [30]): 5.3%
- Change of HR (Canis familiaris [8]): 8.9%
- dP/dt (Canis familiaris [9]): 46.4%
- Change of CF (Canis familiaris [31]): 19.5%
- Change of SBP (Canis familiaris [32]): -14.1%
- ED30 (Canis familiaris [11]): 0.022 mg/kg
- Change of CO (Canis familiaris [12]): 15.8%
- Change of CF (Canis familiaris [14]): 44.4%
- ED15 (Canis familiaris [1]): 3.2 µg
